Test results published in ChEMBL document CHEMBL4364301 (Eur J Med Chem, 2019).

Legend:
Assay type in all cases: functional
[1] = test system: DU-145; assay: Antiproliferative activity against human DU145 cells assessed as reduction in cell growth incubated for 96 hrs by propidium iodide based 2D monolayer assay; settings: DU-145, 96 h
Outline: (§1)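 After 24 h recovery, compound in medium or medium alone (control wells) was added at 10 half-log concentrations from 0.0032 to 100 µM, in triplicate, with at most 0.3% DMSO. After 96 h, wells were PBS-washed, stained with 7 µg/ml PI and 0.1% Triton X-100, and fluorescence read at 530/620 nm. IC50 came from a 4-parameter fit, geometric mean.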

[2] = test system: CWR22R; assay: Antiproliferative activity against human 22Rv1 cells assessed as reduction in cell growth incubated for 96 hrs by propidium iodide based 2D monolayer assay; settings: 22Rv1, 96 h; outline: as §1
[3] = test system: LNCaP; assay: Antiproliferative activity against human LNCAP cells assessed as reduction in cell growth incubated for 96 hrs by propidium iodide based 2D monolayer assay; outline: as §1
[4] = test system: VCaP; assay: Antiproliferative activity against human VCaP cells assessed as reduction in cell growth incubated for 96 hrs by propidium iodide based 2D monolayer assay
Outline: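 VCaP cells in RPMI 1640 with 10% FCS at 37 °C, 5% CO2, seeded 4,000–20,000 cells/well and left 24 h before dosing. Compounds from DMSO stocks were diluted in half-log steps in medium, 10 concentrations 0.0032–100 μM, triplicate wells, max 0.3% DMSO. After 96 h, cells were washed, stained with 7 μg/ml propidium iodide plus 0.1% Triton X-100 for 1–2 h at room temperature, and fluorescence read at ex 530/em 620 nm.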

## CC(O)(COc1cccc(OC(F)(F)F)c1)C(=O)Nc1ccc(S(F)(F)(F)(F)F)cc1 (racemic)
[1]
  IC50: 18.4 µM
[2]
  IC50: 17.3 µM
[3]
  IC50: 11 µM
[4]
  IC50: 18.3 µM

## CC(O)(COc1ccc(S(F)(F)(F)(F)F)cc1)C(=O)Nc1ccc(C#N)cc1C(F)(F)F (racemic)
[1]
  IC50: 16 µM
[2]
  IC50: 14.7 µM
[3]
  IC50: 12.3 µM
[4]
  IC50: 25.5 µM

## CC(O)(CSc1ccc(OC(F)(F)F)cc1)C(=O)Nc1cccc(S(F)(F)(F)(F)F)c1 (racemic)
[1]
  IC50: 24.7 µM
[2]
  IC50: 17 µM
[3]
  IC50: 10.3 µM
[4]
  IC50: 28.5 µM

## CC(O)(CSc1ccccc1OC(F)(F)F)C(=O)Nc1cccc(S(F)(F)(F)(F)F)c1 (racemic)
[1]
  IC50: 17.5 µM
[2]
  IC50: 13.9 µM
[3]
  IC50: 10 µM
[4]
  IC50: 12.6 µM

## CC(O)(COc1ccc(S(F)(F)(F)(F)F)cc1)C(=O)Nc1ccc(S(F)(F)(F)(F)F)cc1 (racemic)
[1]
  IC50: 24.9 µM
[2]
  IC50: 13 µM
[3]
  IC50: 9.8 µM
[4]
  IC50: 9.3 µM

## CC(O)(COc1ccc(S(F)(F)(F)(F)F)cc1)C(=O)Nc1ccc([N+](=O)[O-])c(C(F)(F)F)c1 (racemic)
[1]
  IC50: 21.2 µM
[2]
  IC50: 14.1 µM
[3]
  IC50: 100 µM
[4]
  IC50: 100 µM

## CC(O)(COc1ccc(S(F)(F)(F)(F)F)cc1)C(=O)Nc1ccc([N+](=O)[O-])cc1C(F)(F)F (racemic)
[1]
  IC50: 15.4 µM
[2]
  IC50: 17.1 µM
[3]
  IC50: 14.8 µM
[4]
  IC50: 26.1 µM

## CC(O)(COc1cccc(S(F)(F)(F)(F)F)c1)C(=O)Nc1ccc([N+](=O)[O-])cc1C(F)(F)F (racemic)
[1]
  IC50: 18 µM
[2]
  IC50: 15.5 µM
[3]
  IC50: 12.1 µM
[4]
  IC50: 20.3 µM

## CC(O)(COc1ccc(OC(F)(F)F)cc1)C(=O)Nc1ccc(S(F)(F)(F)(F)F)cc1 (racemic)
[1]
  IC50: 24.8 µM
[2]
  IC50: 27.9 µM
[3]
  IC50: 18.6 µM
[4]
  IC50: 12.8 µM

## CC(O)(COc1ccc(S(F)(F)(F)(F)F)cc1)C(=O)Nc1ccc(C#N)c(C(F)(F)F)c1 (racemic)
[1]
  IC50: 25.5 µM
[2]
  IC50: 28.2 µM
[3]
  IC50: 11.5 µM
[4]
  IC50: 30.1 µM

## CC(O)(COc1cccc(S(F)(F)(F)(F)F)c1)C(=O)Nc1ccc(S(F)(F)(F)(F)F)cc1 (racemic)
[1]
  IC50: 29.6 µM
[2]
  IC50: 17.6 µM
[3]
  IC50: 12 µM
[4]
  IC50: 11.4 µM

## CC(O)(COc1ccc(S(F)(F)(F)(F)F)cc1)C(=O)Nc1cccc(S(F)(F)(F)(F)F)c1 (racemic)
[1]
  IC50: 12.8 µM
[2]
  IC50: 10.2 µM
[3]
  IC50: 8 µM
[4]
  IC50: 8 µM

## CC(O)(COc1ccccc1OC(F)(F)F)C(=O)Nc1ccc(S(F)(F)(F)(F)F)cc1 (racemic)
[1]
  IC50: 16.8 µM
[2]
  IC50: 7.3 µM
[3]
  IC50: 8.9 µM
[4]
  IC50: 9.7 µM

## CC(O)(COc1ccc(C#N)cc1)C(=O)Nc1ccc(S(F)(F)(F)(F)F)cc1 (racemic)
[1]
  IC50: 32.2 µM
[2]
  IC50: 26.1 µM
[3]
  IC50: 100 µM
[4]
  IC50: 100 µM

## CC(O)(COc1cccc(S(F)(F)(F)(F)F)c1)C(=O)Nc1ccc(C#N)c(C(F)(F)F)c1 (racemic)
[1]
  IC50: 16 µM
[2]
  IC50: 10.7 µM
[3]
  IC50: 9.8 µM
[4]
  IC50: 8 µM

## CC(O)(COc1cccc(C(F)(F)F)c1)C(=O)Nc1ccc(S(F)(F)(F)(F)F)cc1 (racemic)
[1]
  IC50: 21.9 µM
[2]
  IC50: 14.6 µM
[3]
  IC50: 24.7 µM
[4]
  IC50: 24.7 µM

## CC(O)(CSc1cccc(OC(F)(F)F)c1)C(=O)Nc1cccc(S(F)(F)(F)(F)F)c1 (racemic)
[1]
  IC50: 25 µM
[2]
  IC50: 18.7 µM
[3]
  IC50: 10.9 µM
[4]
  IC50: 17.5 µM

## CC(O)(COc1ccc(C#N)c(F)c1)C(=O)Nc1ccc(S(F)(F)(F)(F)F)cc1 (racemic)
[1]
  IC50: 30.4 µM
[2]
  IC50: 24.3 µM
[3]
  IC50: 100 µM
[4]
  IC50: 100 µM

## CC(O)(COc1cccc(S(F)(F)(F)(F)F)c1)C(=O)Nc1ccc(C#N)cc1C(F)(F)F (racemic)
[1]
  IC50: 16.3 µM
[2]
  IC50: 11.6 µM
[3]
  IC50: 9.9 µM
[4]
  IC50: 10.3 µM

## CC(O)(COc1ccc(C#N)cc1C(F)(F)F)C(=O)Nc1ccc(S(F)(F)(F)(F)F)cc1 (racemic)
[1]
  IC50: 21.2 µM
[2]
  IC50: 13.8 µM
[3]
  IC50: 100 µM
[4]
  IC50: 100 µM
